System: U2OS
Assay: Multiplex assay against U2OS
Type: toxicity, cell-based
Details: human
In short: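 With compound added, live cells were imaged on a CQ1 microscope at 37°C and 5% CO2; staining with Hoechst33342, BioTracker Green Microtubule Cytoskeleton Dye, MitoTracker Red and Annexin V Alexa Fluor 680 had been done at seeding. The CellPathfinder machine-learning gating scheme split cells into Hoechst high-intensity objects or normal cells, normal cells into healthy, pyknosed or fragmented nuclei, and pyknosed cells into mitotic or apoptotic. The tubulin, mitochondrial-mass and membrane-permeability phenotypes are per cents of healthy-nucleus cells.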

[1] = 12 h, 1 µM, compound concentration 1 uM, replicate 1
[2] = 12 h, 1 µM, compound concentration 1 uM, replicate 2
[3] = 12 h, 10 µM, compound concentration 10 uM, replicate 1
[4] = 12 h, 10 µM, compound concentration 10 uM, replicate 2
[5] = 24 h, 1 µM, compound concentration 1 uM, replicate 1
[6] = 24 h, 1 µM, compound concentration 1 uM, replicate 2
[7] = 24 h, 10 µM, compound concentration 10 uM, replicate 1
[8] = 24 h, 10 µM, compound concentration 10 uM, replicate 2

COc1ccc(S(=O)(=O)N(CCO)c2ccccc2CN(C)C/C=C/c2ccc(Cl)cc2)cc1.O=P(O)(O)O
Population Apoptotic (%) [1]: 57%
Population Healthy Nuclei (%) [1]: 77%
Population Hoechst High Intensity Objects (%) [1]: 2%
Population Membrane Permeable-Phenotype (%) [1]: 62%
Population Mitochondria Different-Phenotype (%) [1]: 91%
Population Mitotic Cells (%) [1]: 42%
Population Normal (%) [1]: 97%
Population Pyknosed Nuclei (%) [1]: 13%
Total Cell Count [1]: 95
Population Apoptotic (%) [2]: 84%
Population Fragmented Nuclei (%) [2]: 9%
Population Healthy Nuclei (%) [2]: 74%
Population Hoechst High Intensity Objects (%) [2]: 8%
Population Membrane Permeable-Phenotype (%) [2]: 85%
Population Mitochondria Different-Phenotype (%) [2]: 100%
Population Mitotic Cells (%) [2]: 15%
Population Normal (%) [2]: 91%
Population Pyknosed Nuclei (%) [2]: 15%
Population Tubulin-Different-Phenotype (%) [2]: 100%
Total Cell Count [2]: 118
Population Apoptotic (%) [3]: 57%
Population Fragmented Nuclei (%) [3]: 11%
Population Healthy Nuclei (%) [3]: 81%
Population Hoechst High Intensity Objects (%) [3]: 5%
Population Membrane Permeable-Phenotype (%) [3]: 47%
Population Mitochondria Different-Phenotype (%) [3]: 20%
Population Mitotic Cells (%) [3]: 42%
Population Normal (%) [3]: 94%
Population Pyknosed Nuclei (%) [3]: 7%
Population Tubulin-Different-Phenotype (%) [3]: 28%
Total Cell Count [3]: 170
Population Apoptotic (%) [4]: 0%
Population Fragmented Nuclei (%) [4]: 10%
Population Healthy Nuclei (%) [4]: 89%
Population Hoechst High Intensity Objects (%) [4]: 16%
Population Membrane Permeable-Phenotype (%) [4]: 33%
Population Mitochondria Different-Phenotype (%) [4]: 16%
Population Mitotic Cells (%) [4]: 0%
Population Normal (%) [4]: 83%
Population Pyknosed Nuclei (%) [4]: 0%
Population Tubulin-Different-Phenotype (%) [4]: 12%
Total Cell Count [4]: 88
Population Apoptotic (%) [5]: 69%
Population Fragmented Nuclei (%) [5]: 14%
Population Healthy Nuclei (%) [5]: 63%
Population Hoechst High Intensity Objects (%) [5]: 3%
Population Membrane Permeable-Phenotype (%) [5]: 84%
Population Mitochondria Different-Phenotype (%) [5]: 100%
Population Mitotic Cells (%) [5]: 30%
Population Normal (%) [5]: 96%
Population Pyknosed Nuclei (%) [5]: 21%
Population Tubulin-Different-Phenotype (%) [5]: 100%
Total Cell Count [5]: 125
Population Apoptotic (%) [6]: 95%
Population Fragmented Nuclei (%) [6]: 16%
Population Healthy Nuclei (%) [6]: 58%
Population Hoechst High Intensity Objects (%) [6]: 8%
Population Membrane Permeable-Phenotype (%) [6]: 94%
Population Mitochondria Different-Phenotype (%) [6]: 98%
Population Mitotic Cells (%) [6]: 4%
Population Normal (%) [6]: 91%
Population Pyknosed Nuclei (%) [6]: 24%
Population Tubulin-Different-Phenotype (%) [6]: 98%
Total Cell Count [6]: 137
Population Apoptotic (%) [7]: 62%
Population Fragmented Nuclei (%) [7]: 5%
Population Healthy Nuclei (%) [7]: 87%
Population Hoechst High Intensity Objects (%) [7]: 2%
Population Membrane Permeable-Phenotype (%) [7]: 26%
Population Mitochondria Different-Phenotype (%) [7]: 13%
Population Mitotic Cells (%) [7]: 37%
Population Normal (%) [7]: 97%
Population Pyknosed Nuclei (%) [7]: 6%
Population Tubulin-Different-Phenotype (%) [7]: 22%
Total Cell Count [7]: 173
Population Apoptotic (%) [8]: 16%
Population Fragmented Nuclei (%) [8]: 4%
Population Healthy Nuclei (%) [8]: 85%
Population Hoechst High Intensity Objects (%) [8]: 8%
Population Membrane Permeable-Phenotype (%) [8]: 17%
Population Mitochondria Different-Phenotype (%) [8]: 26%
Population Mitotic Cells (%) [8]: 83%
Population Normal (%) [8]: 91%
Population Pyknosed Nuclei (%) [8]: 9%
Population Tubulin-Different-Phenotype (%) [8]: 11%
Total Cell Count [8]: 83
